Converted amounts (≈) assume the structure as drawn.
Assays:
SiHa [1] = experiment: Growth inhibition of human SiHa cells at 126.7 uM; type: functional; settings: read-out: GI
In short: (§1)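 Vero, LS180, SiHa, T47D or primary HSF cells were seeded at 10^4 cells per mL and preincubated in microtiter plates. Compounds were added at 10 or 50 µg mL⁻¹ (printed µM equivalents depend on the compound) and incubated 72 h. End-point was BrdU labelling read spectrophotometrically on an ELISA reader. Growth inhibition is % versus untreated controls; triplicates.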

[2] = Antiproliferative activity against human skin fibroblast assessed as cell viability at 100 uM by MTT assay; type: cell-based; settings: human skin fibroblasts, read-out: Activity
In short: (§2)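 MTT viability assay on primary human skin fibroblasts grown in DMEM with 10% FBS and penicillin/streptomycin. Compounds were dissolved in DMSO and given at 1, 50 or 100 µM for 24 h. Cells were washed in HEPES-buffered medium (pH 7.4) and then given MTT 0.5 mg mL⁻¹ for 45 min at 37 °C. Formazan was dissolved in DMSO and read at 570 nm. Viability is % of control; three independent measurements.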

HeLa [3] = experiment: Antiproliferative activity against human HeLa cells assessed as cell viability at 50 uM by MTT assay; type: functional; settings: read-out: Activity
In short: (§3)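 Log-phase cells, kept in supplemented RPMI 1640 (HSF in DMEM/10% FBS) at 37 °C, 5% CO2, were exposed 24 h to 1, 50 or 100 µM compound from DMSO. They were washed, given 0.5 mg/mL MTT in HEPES buffer pH 7.4 for 45 min at 37 °C, and formazan was dissolved in DMSO and read at 570 nm. Values are % viability versus control from three independent measurements.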

[4] = Antiproliferative activity against human RPMI cells assessed as cell viability at 50 uM by MTT assay; type: functional; settings: read-out: Activity; in short: as §3
[5] = Antiproliferative activity against human RPMI cells assessed as cell viability at 1 uM by MTT assay; type: functional; settings: read-out: Activity; in short: as §3
[6] = Growth inhibition of human LS180 cells at 25.3 uM; type: functional; settings: read-out: GI; in short: as §1
[7] = Growth inhibition of african green monkey Vero cells at 126.7 uM; type: cell-based; settings: chlorocebus sabaeus, read-out: GI; in short: as §1
[8] = Growth inhibition of human skin fibroblast at 126.7 uM; type: cell-based; settings: human skin fibroblasts, read-out: GI; in short: as §1
[9] = Antiproliferative activity against human skin fibroblast assessed as cell viability at 1 uM by MTT assay; type: cell-based; settings: human skin fibroblasts, read-out: Activity; in short: as §3
HeLa [10] = experiment: Antiproliferative activity against human HeLa cells assessed as cell viability at 100 uM by MTT assay; type: functional; settings: read-out: Activity; in short: as §3
[11] = Growth inhibition of african green monkey Vero cells at 25.3 uM; type: cell-based; settings: chlorocebus sabaeus, read-out: GI; in short: as §1
SiHa [12] = experiment: Growth inhibition of human SiHa cells at 25.3 uM; type: functional; settings: read-out: GI; in short: as §1
[13] = Antiproliferative activity against human RPMI cells assessed as cell viability at 100 uM by MTT assay; type: functional; settings: read-out: Activity; in short: as §3
[14] = Antiproliferative activity against human skin fibroblast assessed as cell viability at 50 uM by MTT assay; type: cell-based; settings: human skin fibroblasts, read-out: Activity; in short: as §2
[15] = Growth inhibition of human skin fibroblast at 25.3 uM; type: cell-based; settings: human skin fibroblasts, read-out: GI; in short: as §1
[16] = Lipophilicity, log kw in acetonitrile aqueous system at pH 3.5; type: physicochemical
In short: (§4)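 RP-HPLC on an octadecyl silica column (150 × 4.6 mm, 5 µm) at 22 ± 1 °C, flow 1.0 mL min⁻¹, UV detection at 254 nm. Mobile phase was methanol, acetonitrile or dioxane with water and 0.01 M phosphate buffer pH 3.5 containing 0.05 M DEA. log k_W was extrapolated to pure water by regression.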

HeLa [17] = experiment: Antiproliferative activity against human HeLa cells assessed as cell viability at 1 uM by MTT assay; type: functional; settings: read-out: Activity; in short: as §3
T47D [18] = experiment: Growth inhibition of human T47D cells at 25.3 uM; type: functional; settings: read-out: GI; in short: as §1
[19] = Lipophilicity, log kw in dioxane aqueous system at pH 3.5; type: physicochemical; settings: buffer; in short: as §4
T47D [20] = experiment: Growth inhibition of human T47D cells at 126.7 uM; type: functional; settings: read-out: GI; in short: as §1
[21] = Growth inhibition of human LS180 cells at 126.7 uM; type: functional; settings: read-out: GI; in short: as §1
[22] = Lipophilicity, log kw in methanol aqueous system at pH 3.5; type: physicochemical; in short: as §4
Klebsiella aerogenes = experiment: Antimicrobial activity against Enterobacter aerogenes at 480.6 uM by disc-diffusion method; type: functional; settings: read-out: IZ
In short: (§5)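 Kirby–Bauer disc diffusion: 5 mm paper discs soaked in compound solution in DMSO (100 or 200 µg/mL; reference drugs 200 µg/mL) and laid on inoculated Mueller-Hinton agar (bacteria) or Sabouraud agar (C. albicans, Aspergillus). DMSO discs were the control. Plates ran 24 h at 35 °C. Inhibition zone diameter was scored 0–10 mm R, 11–16 mm I, 17–25 mm S; triplicate.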

Proteus vulgaris = experiment: Antimicrobial activity against Proteus vulgaris at 480.6 uM by disc-diffusion method; type: functional; settings: read-out: IZ; in short: as §5
[23] = system: Staphylococcus epidermidis; experiment: Antimicrobial activity against Staphylococcus epidermidis at 480.6 uM by disc-diffusion method; type: functional; settings: read-out: IZ; in short: as §5
Candida albicans [24] = experiment: Antimicrobial activity against Candida albicans ATCC 10231 after 24 hrs by microdilution assay; type: functional; settings: ATCC 10231, 24 h
Aspergillus sp. = experiment: Antimicrobial activity against Aspergillus sp. at 480.6 uM by disc-diffusion method; type: functional; settings: read-out: IZ; in short: as §5
Streptococcus pyogenes = experiment: Antimicrobial activity against Streptococcus pyogenes at 480.6 uM by disc-diffusion method; type: functional; settings: read-out: IZ; in short: as §5
Pseudomonas aeruginosa = experiment: Antimicrobial activity against Pseudomonas aeruginosa ATCC 27853 at 480.6 uM by disc-diffusion method; type: functional; settings: read-out: IZ; in short: as §5
Escherichia coli = experiment: Antimicrobial activity against Escherichia coli ATCC 25922 at 480.6 uM by disc-diffusion method; type: functional; settings: read-out: IZ; in short: as §5
Streptococcus agalactiae = experiment: Antimicrobial activity against Streptococcus agalactiae at 480.6 uM by disc-diffusion method; type: functional; settings: read-out: IZ; in short: as §5
Klebsiella pneumoniae = experiment: Antimicrobial activity against Klebsiella pneumoniae at 480.6 uM by disc-diffusion method; type: functional; settings: read-out: IZ; in short: as §5
Candida albicans [25] = experiment: microbe, parasite or virus in culture; settings: ATCC 10231, read-out: IZ
Staphylococcus aureus = experiment: Antimicrobial activity against Staphylococcus aureus ATCC 25923 at 480.6 uM by disc-diffusion method; type: functional; settings: read-out: IZ; in short: as §5

`Clc1ccc(N2CCn3c(COc4ccc(Cl)cc4Cl)nnc32)cc1` showed an inhibition of growth at 126.7 µM (SiHa [1]) of 41%, a viability at 100 µM [2] of 86.8% and a viability at 50 µM (HeLa [3]) of 59.9%. The viability at 50 µM [4] was 24.4%, the viability at 1 µM [5] was 98.4% and the inhibition of growth at 25.3 µM [6] was 48%. For the same molecule, the inhibition at 126.7 µM [7] was 28%, the inhibition at 126.7 µM [8] was 10% and the viability at 1 µM [9] was 83%. For the same molecule, the viability at 100 µM (HeLa [10]) was 56.3%, the inhibition at 25.3 µM [11] was 20% and the inhibition of growth at 25.3 µM (SiHa [12]) was 35%. It also gave a viability at 100 µM [13] of 24.5%, a viability at 50 µM [14] of 83.9% and an inhibition at 25.3 µM [15] of 7%. For the same molecule, the logKw [16] was 3.75, the viability at 1 µM (HeLa [17]) was 68.4% and the inhibition of growth at 25.3 µM (T47D [18]) was 28%. It also gave a logKw [19] of 4.15, an inhibition of growth at 126.7 µM (T47D [20]) of 48% and an inhibition of growth at 126.7 µM [21] of 54%. It also gave a logKw [22] of 4.85.

Molecule `Clc1ccc(COC(Cn2ccnc2)c2ccc(Cl)cc2Cl)c(Cl)c1` (centres undefined) [MICONAZOLE] has a zone of inhibition at 480.6 µM (Klebsiella aerogenes) of 0 mm, a zone of inhibition at 480.6 µM (Proteus vulgaris) of 0 mm and a zone of inhibition at 480.6 µM [23] of 0 mm. The MIC (Candida albicans [24]) was 37.5 µM (≈ 15.6 µg/mL), the zone of inhibition at 480.6 µM (Aspergillus sp.) was 0 mm and the zone of inhibition at 480.6 µM (Streptococcus pyogenes) was 0 mm. It also gave a zone of inhibition at 480.6 µM (Pseudomonas aeruginosa) of 0 mm, a zone of inhibition at 480.6 µM (Escherichia coli) of 0 mm and a zone of inhibition at 480.6 µM (Streptococcus agalactiae) of 0 mm. It also gave a zone of inhibition at 480.6 µM (Klebsiella pneumoniae) of 0 mm, a zone of inhibition at 480.6 µM (Candida albicans [25]) of 17 mm and a zone of inhibition at 480.6 µM (Staphylococcus aureus) of 0 mm.
